Data as given in ChEMBL document CHEMBL1125681, “Specific anti-HIV-1 "acyclonucleosides" which cannot be phosphorylated: synthesis of some deoxy analogues of 1-[(2-hydroxyethoxy)methyl]-6-(phenylthio)thymine” (J Med Chem, 1991).

Key:
[1] = tested on: MT4; test: Concentration of compound required to achieve 50% protection of MT-4 cells against HIV-1 virus induced cytopathic effect; format: functional, cell-based; conditions: Homo sapiens
Method in brief: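 HIV-1-infected MT-4 cells, scored for protection against virus-induced cytopathic effect. EC50 is the concentration protecting 50% of cells, given as the mean (± standard deviation or range) of at least two separate experiments.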

[2] = CC50/EC50 ratio expressed as selectivity index(SI); format: functional
Method in brief: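 Ratio of two MT-4 values from this work. CC50 is the concentration that reduces the viability of mock-infected MT-4 cells by 50%. EC50 is the concentration giving 50% protection of HIV-1-infected MT-4 cells against virus cytopathic effect. Both are means (± standard deviation or range) of at least two separate experiments.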

[3] = tested on: MT4; test: Concentration of compound required to reduce the viability of mock infected MT-4 cells against HIV-1 by 50%; format: functional; conditions: Homo sapiens
Method in brief: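 Mock-infected MT-4 cells were exposed to the compound, and viability was measured. CC50 is the concentration that lowers the viability of these uninfected cells by 50%. Values are means (± standard deviation or range) from at least two separate experiments.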

SMILES	EC50 [1] [µM]	Ratio [2]	CC50 [3] [µM]
CCOCn1c(Sc2ccccc2)c(CC)c(=O)[nH]c1=O	0.019	8500	161
COCCOCn1c(Sc2ccccc2)c(C)c(=O)[nH]c1=O	8.7	34	299
Cc1cn([C@H]2C[C@H](N=[N+]=[N-])[C@@H](CO)O2)c(=O)[nH]c1=O [ZIDOVUDINE]	0.003	2600	–
Cc1c(Sc2ccccc2)n(COCCCl)c(=O)[nH]c1=O	1.5	131	196
Cc1c(Sc2ccccc2)n(COCCO)c(=O)[nH]c1=O [HEPT]	6.5	> 77	> 500
Cc1c(Sc2ccccc2)n(COCCF)c(=O)[nH]c1=O	1.1	190	209
CCOCn1c(Sc2ccccc2)c(C)c(=O)[nH]c1=O	0.33	700	231
Cc1c(Sc2ccccc2)n(COCc2ccccc2)c(=O)[nH]c1=O	0.088	1080	95
Cc1c(Sc2ccccc2)n(COCCOCc2ccccc2)c(=O)[nH]c1=O	> 20	< 2.3	45
Cc1c(Sc2ccccc2)n(COCCN=[N+]=[N-])c(=O)[nH]c1=O	5.8	32	186
CCc1c(Sc2ccccc2)n(COCCO)c(=O)[nH]c1=O	0.12	–	–
CCc1c(Sc2ccccc2)n(COCc2ccccc2)c(=O)[nH]c1=O	0.0059	5800	34
